Source: PubChem
PP5 inh = blocks human protein phosphatase 5 activity | P53041 | purified PP5c, OMFP substrate fluorescence | inhibition, % at 6.7 µM | actives 0.18% (n = 320,000) | AID 1987;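 active = inhibition above the campaign's mean inhibition across all tested compounds plus 3 SD, cut at about 9.5% in these data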;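 also: 0% = DMSO only and 100% = 100 µM cantharidin control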
PREPL inhibitor = inhibitors of human prolyl oligopeptidase-like enzyme PREPL; inhibition, % at 5.96 µM; actives 0.68% (n = 320,000); Q4J6C6; recombinant PREPL, fluorescence polarization activity-based probe; in the data active = inhibition above about 43%;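 also: 0% = enzyme with DMSO and 100% = wells lacking enzyme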
UBC13 inh = human UBC13 polyubiquitination inhibition. UBC13 polyubiquitin chain formation, TR-FRET. inhibition, % at 20 µM. actives 0.47% (n = 330,000); in the data active = inhibition above about 45%, passing the limit was not always enough; inconclusive = no clear call, values can overlap the other calls
Target sequence (P61088 whole entry, looked up): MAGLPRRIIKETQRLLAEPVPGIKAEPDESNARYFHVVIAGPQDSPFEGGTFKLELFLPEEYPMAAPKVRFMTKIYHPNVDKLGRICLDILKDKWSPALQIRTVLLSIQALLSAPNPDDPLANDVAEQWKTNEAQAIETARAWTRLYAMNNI
PP1 inh = blocks human PP1-alpha phosphatase, a PP5 counter-screen; purified PP1alpha, OMFP fluorescence; AID 2235; actives 0.9% (n = 320,000); inhibition, % at 6.7 µM;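 active = inhibition above the mean inhibition of all tested compounds plus 3 SD, computed separately for each screening campaign, cut at about 15% in these data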
UCH37 inh = human UCH37 deubiquitinating enzyme inhibition. Q9Y5K5. purified proteasome/UCH37, Ub-AMC cleavage fluorescence. inhibition, % (no concentration beside the values). actives 0.33% (n = 330,000);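 active = mean inhibition over replicate wells above about 20%, limit read from the data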;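 also: 0% = compound-free wells with enzyme and 100% = wells lacking proteasome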
Target sequence (Q9Y5K5 whole entry, looked up): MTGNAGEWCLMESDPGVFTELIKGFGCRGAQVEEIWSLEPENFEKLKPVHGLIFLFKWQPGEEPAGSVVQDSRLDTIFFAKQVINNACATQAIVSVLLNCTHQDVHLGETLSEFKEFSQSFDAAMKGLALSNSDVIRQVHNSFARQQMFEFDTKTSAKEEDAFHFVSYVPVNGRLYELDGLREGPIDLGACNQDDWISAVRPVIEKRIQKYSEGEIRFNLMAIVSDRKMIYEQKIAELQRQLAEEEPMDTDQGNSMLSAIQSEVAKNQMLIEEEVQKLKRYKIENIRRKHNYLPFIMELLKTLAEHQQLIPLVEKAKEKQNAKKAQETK
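Signal – fluorescence, ex 355 nm, em 460 nm · System – Proteasome-bound UCH37 · Input – 0.15 nM proteasome as dispensed · Timing – 30 min preincubation with enzyme, 25 min cleavage at room temperature · Read-out basis – percent inhibition of cleavage signal versus uninhibited and no-proteasome wells · Medium – Tris-HCl pH 7.4 with ATP-MgCl2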
Fh CTSL1 inh = counter-screen for PFM18AAP inhibitors: inhibitors of F. hepatica cathepsin L1; recombinant F. hepatica cathepsin L1, Z-Leu-Arg-MCA fluorescence; inhibition, % at 5.96 µM; actives 0.49% (n = 300,000); AID 1906;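 active = inhibition above the mean of all tested compounds plus 3 SD, set per screening campaign, cut at about 17% in these data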;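 also: 0% = plate median of test compound wells and 100% = 1 µM Z-Phe-Ala-diazomethylketone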
Casp3 counter = counter-screen for UBC13 inhibitors: human caspase-3 inhibition | inhibition, % at 20 µM | shares compounds with UBC13 inh | actives 4% (n = 1,400) | Recombinant caspase-3, Caspase-Glo 3/7 luminescence, 60 min;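 active = mean inhibition across replicates above about 26%, limit read from the data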;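 also: plate controls were DMSO with caspase-3 for no effect and DMSO wells lacking enzyme for full effect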
UBC13 confirm = human UBC13 polyubiquitin inhibition, confirmed; shares compounds with UBC13 inh; UBC13 polyubiquitination, TR-FRET, biochemical; inhibition, % at 10 µM; actives 68% (n = 1,400); in the data active = inhibition above about 45%; inconclusive = no clear call, values can overlap the other calls
The depositor's hits bear a star. An excerpt weighted towards active compounds, which were near 2.3% of everything screened.

Screening O=C(Nc1ccc(C2=NCCN2)cc1)c1ccc(C(=O)Nc2ccc(C3=NCCN3)cc2)c(Cl)c1 returned PP5 inh -3, PREPL inhibitor -8, UBC13 inh 104*, PP1 inh 5, Fh CTSL1 inh 0, Casp3 counter 0 and UBC13 confirm 118*.
`COCCn1c(C)cc(C2=NNC(=Nc3ccccc3F)SC2)c1C` gave PP5 inh 1, PREPL inhibitor 5, UBC13 inh -15, PP1 inh 12, UCH37 inh 4 and Fh CTSL1 inh 1.
For CCOC(=O)c1c(C)c2c(n1C)CCC/C2=N\O the results were PP5 inh 1, PREPL inhibitor -1, UBC13 inh 79*, PP1 inh 0, Fh CTSL1 inh -2, Casp3 counter -2 and UBC13 confirm 94*.
Screening Cc1cc(C(=O)Nc2sc3c(c2C#N)CCC(C)C3)no1 (stereo not drawn) returned PP5 inh 0, PREPL inhibitor 10, UBC13 inh 0, PP1 inh -3, UCH37 inh -27 and Fh CTSL1 inh 5.
Screening CN1CCN(C2Cc3ccccc3Sc3ccc(Cl)cc32)CC1 (stereo not drawn) returned PP5 inh 3, PREPL inhibitor -13, UBC13 inh 45*, PP1 inh 3, UCH37 inh 1, Fh CTSL1 inh -2, Casp3 counter -4 and UBC13 confirm 26.
For C#CCOCCOCCOCCNc1nc(N2CCN(C(=O)CCCCCCCCCCNC(=O)[C@H](CO)n3cc(CCCSC)nn3)CC2)nc(N2CCN(C(=O)CCCCCCCCCCNC(=O)[C@H](CCCCN)n3cc(CCO)nn3)CC2)n1 the results were PREPL inhibitor 30, UBC13 inh 113*, UCH37 inh 3, Casp3 counter 1 and UBC13 confirm 124*.
CC(=NOCC(=O)Nc1ccccc1Br)c1cccs1 was read as UCH37 inh 2.
O=C(Nc1ccc(C(=O)NCCCN2CCN(c3ccc(F)cc3)CC2)cc1)C1=CSCCO1 was read as PP5 inh 2, PREPL inhibitor 22, UBC13 inh 65*, PP1 inh -1, Fh CTSL1 inh 3, Casp3 counter -1 and UBC13 confirm 97*.
`O=C(COc1cccc2ccccc12)NN=Cc1ccccc1OCc1ccc(C(=O)O)cc1` gave UCH37 inh 2.
For CC(=O)c1sc(NN=Cc2cccc(Br)c2)nc1C the results were UCH37 inh -13.
CC(C)(C)C1CCC(CN2C(Nc3ccccc3)=NC[C@@H]2Cc2ccccc2)CC1 (stereo partly drawn) was read as PREPL inhibitor 25, UBC13 inh 72*, Casp3 counter 3 and UBC13 confirm 77*.
For CCN1C(=O)c2cccc3c(NC(=O)c4ccc(S(=O)(=O)N5CCOCC5)cc4)ccc1c23 the results were PP5 inh 2, PREPL inhibitor 10, UBC13 inh 70*, PP1 inh 0, UCH37 inh 3, Fh CTSL1 inh 1, Casp3 counter -2 and UBC13 confirm 83*.
COc1cc(C(=O)Nc2nc3ccc(S(C)(=O)=O)cc3s2)cc(OC)c1C was read as PP5 inh 0, PREPL inhibitor 4, UBC13 inh 47*, PP1 inh -10, UCH37 inh -3, Fh CTSL1 inh -1, Casp3 counter 0 and UBC13 confirm 24.
Screening O=C(CCNC(=O)Cn1ccc2ccccc2c1=O)NCCN1CCN(c2ccccc2F)CC1 returned PP5 inh -1, PREPL inhibitor 8, UBC13 inh 91*, PP1 inh -6, UCH37 inh 4, Fh CTSL1 inh 2, Casp3 counter 2 and UBC13 confirm 101*.
CC(=NNC(=O)CSc1nc2ccccc2n1C)c1ccco1 was read as UCH37 inh -1.
O=C(CSc1nnc(COc2ccccc2)n1-c1ccccc1)c1ccccc1 was read as PP5 inh 1, PREPL inhibitor 4, UBC13 inh -6, PP1 inh 1, UCH37 inh 2 and Fh CTSL1 inh 4.
`CC[C@H](C)[C@@H](C(=O)NCCCCCCCCCCC(=O)N1CCN(C(=O)OC(C)(C)C)CC1)n1cc(CCCCCNC(=O)OC(C)(C)C)nn1` gave PP5 inh 5, PREPL inhibitor 1, UBC13 inh -14, PP1 inh 0, UCH37 inh 0 and Fh CTSL1 inh 11.
`CCOc1ccc(NC(=S)N=Nc2c(O)[nH]c3ccccc23)cc1` gave PP5 inh 2, PREPL inhibitor 11, UBC13 inh 61*, PP1 inh 2, UCH37 inh -1, Fh CTSL1 inh 1, Casp3 counter 3 and UBC13 confirm 77*.
For COc1ccc(CNC(=O)c2c(C)oc3c2C(=O)c2ccccc2C3=O)cc1 the results were PP5 inh 2, PREPL inhibitor 29, UBC13 inh -35, PP1 inh -4, UCH37 inh 11 and Fh CTSL1 inh 16.
`COc1ccc(C=NNC(=O)c2ccn[nH]2)cc1CSc1ccccn1` gave UCH37 inh 4.
Screening NC(=O)NC(CC(=O)NNC(=O)c1ccccn1)c1ccccc1Cl (stereo not drawn) returned PP5 inh 2, PREPL inhibitor 4, UBC13 inh 80*, PP1 inh 2, UCH37 inh -3, Casp3 counter 8 and UBC13 confirm 82*.
Screening OC(c1cc(C(F)(F)F)nc2c(C(F)(F)F)cccc12)C1CCCCN1 (stereo not drawn) returned PP5 inh -3, PREPL inhibitor -11, UBC13 inh 68*, PP1 inh -1, UCH37 inh 4, Fh CTSL1 inh 2, Casp3 counter -6 and UBC13 confirm 49*.
`Cc1ccc(C=Nc2sc3c(c2C#N)CCC3)s1` gave UCH37 inh 2.
`CNC[C@@H](Cc1ccccc1)NC[C@@H](CC1CCCCC1)NCCCc1ccccc1` gave PP5 inh 0, PREPL inhibitor 14, UBC13 inh 93*, PP1 inh 13, UCH37 inh 3, Fh CTSL1 inh 4, Casp3 counter -2 and UBC13 confirm 76*.
`Cc1ccc(Nc2nc(NN=Cc3c[nH]c4ccccc34)nc(N3CCOCC3)n2)cc1` gave UCH37 inh 0.
For COc1ccc(OC)c(-c2cc(C(=O)NN=Cc3cc(OC)c(OC)cc3OC)c3ccccc3n2)c1 the results were UCH37 inh -236.
For O=C(O)c1cccc(Nc2cc(Cl)c3nonc3c2[N+](=O)[O-])c1 the results were PP5 inh 0, PREPL inhibitor 11, UBC13 inh -18, PP1 inh 0, UCH37 inh 13 and Fh CTSL1 inh 5.
